{"data": "Published values collected from several papers", "read-out": "DPPH scavenging", "note": "Compare with care: the assays were run in different laboratories."}
{"SMILES": "COc1cc(C=Cc2cc(-c3ccccc3)nc(O)n2)ccc1O", "IC50": "24 µg/mL"}
{"SMILES": "O=C1O[C@H]([C@@H](O)CO)C(O)=C1O", "test": "absorbance", "IC50": "141000 nM"}
{"SMILES": "O=C(Cc1c[nH]c2ccccc12)Nc1ccc(Br)cc1", "IC50": "1030 nM"}
{"SMILES": "COc1ccc(-c2nc3cc([N+](=O)[O-])ccc3[nH]2)cc1OCc1ccccc1", "test": "absorbance", "IC50": "2570 nM"}
{"SMILES": "CCOC(=O)c1cc(O)c(O)c(O)c1", "test": "absorbance", "IC50": "43400 nM"}
{"SMILES": "COc1cc(C(CC(=O)c2ccc(C(C)(C)C)cc2)NCCc2ccc(O)c(O)c2)ccc1O (stereo not shown)", "IC50": "15.6 µg/mL"}
{"SMILES": "O=C1O[C@H]([C@@H](O)CO)C(O)=C1O", "IC50": "510 nM"}
{"SMILES": "O=C(O)c1cc(O)c(O)c(O)c1", "test": "absorbance", "IC50": "36700 nM"}
{"SMILES": "Cc1cc(C(C)(C)C)c(O)c(C(C)(C)C)c1", "IC50": "25.2 µg/mL"}
{"SMILES": "O=C(OC[C@H]1O[C@@H](OC(=O)c2cc(O)c(O)c(O)c2)[C@H](OC(=O)c2cc(O)c(O)c(O)c2)[C@@H](OC(=O)c2cc(O)c(O)c(O)c2)[C@@H]1O)c1cc(O)c(O)c(O)c1", "test": "absorbance", "IC50": "11900 nM"}
{"SMILES": "COc1ccc(OC)c(NC(=O)Cc2c[nH]c3ccccc23)c1", "IC50": "2000 nM"}
{"SMILES": "Cc1cc2nc(-c3ccccc3OCc3ccccc3)[nH]c2cc1C", "test": "absorbance", "IC50": "1800 nM"}
{"SMILES": "Cc1c(C)c2c(c(C)c1O)CC[C@@](C)(CCC[C@H](C)CCC[C@H](C)CCCC(C)C)O2", "test": "absorbance", "IC50": "11.3 µg/mL"}
{"SMILES": "COc1cc(C=CC(=O)CC(c2ccc([N+](=O)[O-])cc2)n2ccnc2)ccc1O (stereo not shown)", "IC50": "26.9 µg/mL"}
{"SMILES": "COc1ccc(NC(=O)Cc2c[nH]c3ccccc23)cc1", "IC50": "1040 nM"}
{"SMILES": "COc1cc(-c2oc3cc(O)cc(O)c3c(=O)c2O[C@@H]2O[C@H](CO)[C@@H](O)[C@H](O)[C@H]2O)ccc1O", "test": "absorbance", "IC50": "> 500000 nM"}
{"SMILES": "O=C(Cc1c[nH]c2ccccc12)Nc1ccc(F)cc1F", "IC50": "1710 nM"}
{"SMILES": "COc1ccc(-c2nc3cc(C)c(C)cc3[nH]2)cc1OCc1ccccc1", "test": "absorbance", "IC50": "1820 nM"}
{"SMILES": "Cc1ccc(Cl)cc1NC(=O)Cc1c[nH]c2ccccc12", "IC50": "1620 nM"}
{"SMILES": "COc1cc(C(CC(N)=O)NCCc2ccc(O)c(O)c2)ccc1O (stereo not shown)", "IC50": "80.2 µg/mL"}
{"SMILES": "COc1cc(NC(=O)Cc2c[nH]c3ccccc23)ccc1C", "IC50": "1530 nM"}
{"SMILES": "Cc1cc(C(C)(C)C)c(O)c(C(C)(C)C)c1", "test": "absorbance", "IC50": "25.9 µg/mL"}
